Test results from ChEMBL document CHEMBL1150117, “Two new subergane-based sesquiterpenes from a Taiwanese Gorgonian coral Subergorgia suberosa” (2002).
Values after ≈ are worked out from the molar mass of the structure shown.

Tests used:
HeLa = test: Cytotoxicity against human HeLa cells after 4 hrs by MTT assay; type: functional; conditions: read-out: ED50 (the source's name)
How it was run: (§1)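 KB and HeLa cells from ATCC; growth inhibition read by MTT colorimetric method; ED50 in μg/mL.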

KB = test: Cytotoxicity against human KB cells after 4 hrs by MTT assay; type: functional; conditions: read-out: ED50 (the source's name); how it was run: as §1

Row | Structure (SMILES) | EC50 (HeLa) | EC50 (KB)
1 | CC(=O)O[C@H]1C[C@H](C)[C@H]2CC[C@]3(C)C=C(C(=O)O)[C@@H](C)[C@]123 | > 10 µg/mL | > 10 µg/mL
2 | C[C@@H]1C(C(=O)O)=C[C@@]2(C)CC[C@@H]3[C@@H](C)C[C@H](O)[C@@]132 | > 10 µg/mL | > 10 µg/mL
3 | COC(=O)C1=C[C@@]2(C)CC[C@@H]3[C@@H](C)C[C@H](OC(C)=O)[C@@]32[C@@H]1C | > 10 µg/mL | > 10 µg/mL
4 | COC(=O)C1=C[C@@]2(C)CC[C@@H]3[C@@H](C)CC(=O)[C@@]32[C@@H]1C [SUBERGORGIC ACID METHYL ESTER] | – | 4.3 µg/mL (≈ 16.4 µM)
5 | C[C@@H]1CC(=O)[C@@]23[C@@H](C)C(C(=O)O)=C[C@]2(C)CC[C@@H]13 [SUBERGORGIC ACID] | > 10 µg/mL | > 10 µg/mL
6 | C[C@@H]1C(CO)=C[C@@]2(C)CC[C@@H]3[C@@H](C)CC[C@@]132 [SUBERGORGIOL] | > 10 µg/mL | > 10 µg/mL
